Experimental data from ChEMBL document CHEMBL1833936, “7-azaindenoisoquinolines as topoisomerase I inhibitors and potential anticancer agents” (J Med Chem, 2011).
Values after ≈ are worked out from the molar mass of the structure shown. Active and inactive are the calls of the source. The calls are words filed in the database; no cut-off is given here.

system: SF-539; test: Cytotoxicity against human SF539 cells after 48 hrs by SRB assay; format: functional; conditions: SF-539, 48 h
Summary of the method: (§1)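 NCI 60-cell-line screen. Cells incubated 48 h with five 10-fold dilutions starting at 100 μM, then stained with sulforhodamine B. Optical density relative to control plotted against log concentration.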

Row | Structure (SMILES) | GI50
1 | CN(C)CCCn1c2c(c3ccccc3c1=O)C(=O)c1cccnc1-2 | 1910 nM
2 | O=C1c2cccnc2-c2c1c1ccccc1c(=O)n2CCCNCCO | 870 nM
3 | O=C1c2cccnc2-c2c1c1ccccc1c(=O)n2CCCN1CCOCC1 | 5620 nM
4 | COc1cc2c3c(n(CCCN)c(=O)c2cc1OC)-c1ncccc1C3=O | 2190 nM
5 | COc1cc2c3c(n(C)c(=O)c2cc1OC)-c1cc2c(cc1C3=O)OCO2 | 1660 nM
6 | CN(C)CCCn1c2c(c3ccc([N+](=O)[O-])cc3c1=O)C(=O)c1cccnc1-2 | 2690 nM
7 | COc1cc2c3c(n(CCCN(C)C)c(=O)c2cc1OC)-c1ccccc1C3=O | 6170 nM
8 | COc1cc2c3c(n(CCCN4CCOCC4)c(=O)c2cc1OC)-c1ncccc1C3=O | 290 nM

system: MCF7; test: Cytotoxicity against human MCF7 cells after 48 hrs by SRB assay; format: functional; conditions: MCF7, 48 h; summary of the method: as §1

Row | Structure (SMILES) | GI50
9 | CN(C)CCCn1c2c(c3ccccc3c1=O)C(=O)c1cccnc1-2 | 250 nM
10 | O=C1c2cccnc2-c2c1c1ccccc1c(=O)n2CCCNCCO | 480 nM
11 | O=C1c2cccnc2-c2c1c1ccccc1c(=O)n2CCCN1CCOCC1 | 2750 nM
12 | COc1cc2c3c(n(CCCN)c(=O)c2cc1OC)-c1ncccc1C3=O | 49000 nM
13 | COc1cc2c3c(n(C)c(=O)c2cc1OC)-c1cc2c(cc1C3=O)OCO2 | 1910 nM
14 | CN(C)CCCn1c2c(c3ccc([N+](=O)[O-])cc3c1=O)C(=O)c1cccnc1-2 | 360 nM
15 | COc1cc2c3c(n(CCCN(C)C)c(=O)c2cc1OC)-c1ccccc1C3=O | 6170 nM
16 | COc1cc2c3c(n(CCCN4CCOCC4)c(=O)c2cc1OC)-c1ncccc1C3=O | 52 nM

system: UACC-62; test: Cytotoxicity against human UACC62 cells after 48 hrs by SRB assay; format: functional; conditions: UACC-62, 48 h; summary of the method: as §1

Row | Structure (SMILES) | GI50
17 | CN(C)CCCn1c2c(c3ccccc3c1=O)C(=O)c1cccnc1-2 | 2690 nM
18 | O=C1c2cccnc2-c2c1c1ccccc1c(=O)n2CCCNCCO | 3090 nM
19 | O=C1c2cccnc2-c2c1c1ccccc1c(=O)n2CCCN1CCOCC1 | > 100000 nM
20 | COc1cc2c3c(n(CCCN)c(=O)c2cc1OC)-c1ncccc1C3=O | 8130 nM
21 | COc1cc2c3c(n(C)c(=O)c2cc1OC)-c1cc2c(cc1C3=O)OCO2 | 560 nM
22 | CN(C)CCCn1c2c(c3ccc([N+](=O)[O-])cc3c1=O)C(=O)c1cccnc1-2 | 3310 nM
23 | COc1cc2c3c(n(CCCN4CCOCC4)c(=O)c2cc1OC)-c1ncccc1C3=O | 95 nM

system: HOP-62; test: Cytotoxicity against human HOP62 cells after 48 hrs by SRB assay; format: functional; conditions: HOP-62, 48 h; summary of the method: as §1

Row | Structure (SMILES) | GI50
24 | CN(C)CCCn1c2c(c3ccccc3c1=O)C(=O)c1cccnc1-2 | 1510 nM
25 | O=C1c2cccnc2-c2c1c1ccccc1c(=O)n2CCCNCCO | 1410 nM
26 | O=C1c2cccnc2-c2c1c1ccccc1c(=O)n2CCCN1CCOCC1 | 35500 nM
27 | COc1cc2c3c(n(CCCN)c(=O)c2cc1OC)-c1ncccc1C3=O | 3020 nM
28 | COc1cc2c3c(n(C)c(=O)c2cc1OC)-c1cc2c(cc1C3=O)OCO2 | 8510 nM
29 | CN(C)CCCn1c2c(c3ccc([N+](=O)[O-])cc3c1=O)C(=O)c1cccnc1-2 | 2350 nM
30 | COc1cc2c3c(n(CCCN(C)C)c(=O)c2cc1OC)-c1ccccc1C3=O | 11500 nM
31 | COc1cc2c3c(n(CCCN4CCOCC4)c(=O)c2cc1OC)-c1ncccc1C3=O | 300 nM

system: not listed separately; test: Aqueous solubility at pH 7.5 after 24 hrs by HPLC; format: physicochemical; conditions: not given
Summary of the method: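 Solid sample (4–10 mg) shaken in 1 M Tris buffer pH 7.5 for 24 h at 25 °C, then centrifuged and supernatant filtered. Supernatant analysed by reverse-phase C18 HPLC eluting methanol (1% TFA)/water 90:10. Concentration from one-point calibration against buffer solutions of known concentration.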

Row | Structure (SMILES) | solubility at 24 h
32 | CN(C)CCCn1c2c(c3ccccc3c1=O)C(=O)c1cccnc1-2 | 24 mM (≈ 8 mg/mL)
33 | COc1cc2c3c(n(CCCN(C)C)c(=O)c2cc1OC)-c1ccccc1C3=O | 60 mM (≈ 23.5 mg/mL)

system: SN12C; test: Cytotoxicity against human SN12C cells after 48 hrs by SRB assay; format: functional; conditions: not given; summary of the method: as §1

Row | Structure (SMILES) | GI50
34 | CN(C)CCCn1c2c(c3ccccc3c1=O)C(=O)c1cccnc1-2 | 810 nM
35 | O=C1c2cccnc2-c2c1c1ccccc1c(=O)n2CCCNCCO | 760 nM
36 | O=C1c2cccnc2-c2c1c1ccccc1c(=O)n2CCCN1CCOCC1 | 5370 nM
37 | COc1cc2c3c(n(CCCN)c(=O)c2cc1OC)-c1ncccc1C3=O | 2880 nM
38 | CN(C)CCCn1c2c(c3ccc([N+](=O)[O-])cc3c1=O)C(=O)c1cccnc1-2 | 1000 nM
39 | COc1cc2c3c(n(CCCN(C)C)c(=O)c2cc1OC)-c1ccccc1C3=O | 11000 nM
40 | COc1cc2c3c(n(CCCN4CCOCC4)c(=O)c2cc1OC)-c1ncccc1C3=O | 520 nM

molecular target: T1, DNA topoisomerase 1 (Homo sapiens) (UniProt P11387); test: Inhibition of human topoisomerase 1 assessed as inhibition of radiolabeled DNA fragment cleavage 0.1 to 100 uM after 20 mins by gel-based phosphoimaging relative to control; conditions: not given
T1 sequence (whole entry): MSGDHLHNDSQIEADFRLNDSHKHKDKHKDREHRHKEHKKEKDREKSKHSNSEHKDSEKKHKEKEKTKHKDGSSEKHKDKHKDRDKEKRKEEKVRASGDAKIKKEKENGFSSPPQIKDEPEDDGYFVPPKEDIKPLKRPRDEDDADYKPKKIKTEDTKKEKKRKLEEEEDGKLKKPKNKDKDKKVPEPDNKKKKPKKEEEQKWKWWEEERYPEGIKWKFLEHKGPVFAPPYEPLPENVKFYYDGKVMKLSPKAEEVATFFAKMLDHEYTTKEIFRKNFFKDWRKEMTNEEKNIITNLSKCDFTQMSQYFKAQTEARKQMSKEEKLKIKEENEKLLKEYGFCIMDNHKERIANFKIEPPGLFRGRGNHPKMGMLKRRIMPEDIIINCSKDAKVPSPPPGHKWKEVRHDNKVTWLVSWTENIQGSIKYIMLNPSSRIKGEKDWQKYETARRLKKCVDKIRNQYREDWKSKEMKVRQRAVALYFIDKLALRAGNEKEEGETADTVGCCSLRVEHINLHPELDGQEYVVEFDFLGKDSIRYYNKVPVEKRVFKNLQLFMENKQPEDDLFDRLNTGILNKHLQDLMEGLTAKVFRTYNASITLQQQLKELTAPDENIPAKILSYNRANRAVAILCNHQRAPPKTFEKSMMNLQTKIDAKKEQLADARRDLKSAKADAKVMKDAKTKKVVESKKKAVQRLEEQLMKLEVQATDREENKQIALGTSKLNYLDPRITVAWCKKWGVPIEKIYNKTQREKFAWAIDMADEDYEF
Summary of the method: (§2)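 Human recombinant Top1 purified from baculovirus. About 2 nM 117-bp DNA substrate, 3′-end-labeled with [α-32P]-dGTP by Klenow fill-in. Stopped with 0.5% SDS and formamide loading dye; 20% denaturing PAGE, phosphoimager. Tested at 0.1, 1, 10 and 100 μM.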

Row | Structure (SMILES) | inhibition
41 | CN(C)CCCn1c2c(c3ccccc3c1=O)C(=O)c1cccnc1-2 | Active
42 | O=C1c2cccnc2-c2c1c1ccccc1c(=O)n2CCCNCCO | inactive
43 | O=C1c2cccnc2-c2c1c1ccccc1c(=O)n2CCCN1CCOCC1 | Active
44 | COc1cc2c3c(n(CCCN)c(=O)c2cc1OC)-c1ncccc1C3=O | Active
45 | COc1cc2c3c(n(C)c(=O)c2cc1OC)-c1cc2c(cc1C3=O)OCO2 | Active
46 | CN(C)CCCn1c2c(c3ccc([N+](=O)[O-])cc3c1=O)C(=O)c1cccnc1-2 | Active
47 | COc1cc2c3c(n(CCCN(C)C)c(=O)c2cc1OC)-c1ccccc1C3=O | Active
48 | COc1cc2c3c(n(CCCN4CCOCC4)c(=O)c2cc1OC)-c1ncccc1C3=O | Active

molecular target: T1, DNA topoisomerase 1 (Homo sapiens); test: Inhibition of human topoisomerase 1 assessed as inhibition of radiolabeled DNA fragment cleavage up to 100 uM after 20 mins by gel-based phosphoimaging relative to control; conditions: not given; summary of the method: as §2

Row | Structure (SMILES) | inhibition
49 | COc1cc2c3c(n(CCCN4CCOCC4)c(=O)c2cc1OC)-c1ncccc1C3=O | Active

system: OVCAR-3; test: Cytotoxicity against human OVCAR3 cells after 48 hrs by SRB assay; format: functional; conditions: OVCAR-3, 48 h; summary of the method: as §1

Row | Structure (SMILES) | GI50
50 | CN(C)CCCn1c2c(c3ccccc3c1=O)C(=O)c1cccnc1-2 | 2570 nM
51 | O=C1c2cccnc2-c2c1c1ccccc1c(=O)n2CCCNCCO | 1550 nM
52 | O=C1c2cccnc2-c2c1c1ccccc1c(=O)n2CCCN1CCOCC1 | 28200 nM
53 | COc1cc2c3c(n(CCCN)c(=O)c2cc1OC)-c1ncccc1C3=O | 1580 nM
54 | CN(C)CCCn1c2c(c3ccc([N+](=O)[O-])cc3c1=O)C(=O)c1cccnc1-2 | 2290 nM
55 | COc1cc2c3c(n(CCCN4CCOCC4)c(=O)c2cc1OC)-c1ncccc1C3=O | 370 nM

system: HCT-116; test: Cytotoxicity against human HCT116 cells after 48 hrs by SRB assay; format: functional; conditions: HCT-116, 48 h; summary of the method: as §1

Row | Structure (SMILES) | GI50
56 | CN(C)CCCn1c2c(c3ccccc3c1=O)C(=O)c1cccnc1-2 | 410 nM
57 | O=C1c2cccnc2-c2c1c1ccccc1c(=O)n2CCCNCCO | 300 nM
58 | O=C1c2cccnc2-c2c1c1ccccc1c(=O)n2CCCN1CCOCC1 | 1860 nM
59 | COc1cc2c3c(n(CCCN)c(=O)c2cc1OC)-c1ncccc1C3=O | 380 nM
60 | COc1cc2c3c(n(C)c(=O)c2cc1OC)-c1cc2c(cc1C3=O)OCO2 | 11500 nM
61 | CN(C)CCCn1c2c(c3ccc([N+](=O)[O-])cc3c1=O)C(=O)c1cccnc1-2 | 440 nM
62 | COc1cc2c3c(n(CCCN4CCOCC4)c(=O)c2cc1OC)-c1ncccc1C3=O | 220 nM

molecular target: T1, DNA topoisomerase 1 (Homo sapiens); test: Inhibition of human topoisomerase 1 assessed as inhibition of radiolabeled DNA fragment cleavage after 20 mins by gel-based phosphoimaging relative to control; conditions: not given; summary of the method: as §2

Row | Structure (SMILES) | inhibition
63 | COc1cc2c3c(n(CCCN4CCOCC4)c(=O)c2cc1OC)-c1ncccc1C3=O | Dose-dependent effect

system: DU-145; test: Cytotoxicity against human DU145 cells after 48 hrs by SRB assay; format: functional; conditions: DU-145, 48 h; summary of the method: as §1

Row | Structure (SMILES) | GI50
64 | CN(C)CCCn1c2c(c3ccccc3c1=O)C(=O)c1cccnc1-2 | 1350 nM
65 | O=C1c2cccnc2-c2c1c1ccccc1c(=O)n2CCCNCCO | 410 nM
66 | O=C1c2cccnc2-c2c1c1ccccc1c(=O)n2CCCN1CCOCC1 | 3550 nM
67 | COc1cc2c3c(n(CCCN)c(=O)c2cc1OC)-c1ncccc1C3=O | 1620 nM
68 | COc1cc2c3c(n(C)c(=O)c2cc1OC)-c1cc2c(cc1C3=O)OCO2 | 4790 nM
69 | CN(C)CCCn1c2c(c3ccc([N+](=O)[O-])cc3c1=O)C(=O)c1cccnc1-2 | 930 nM
70 | COc1cc2c3c(n(CCCN4CCOCC4)c(=O)c2cc1OC)-c1ncccc1C3=O | 310 nM

molecular target: T1, DNA topoisomerase 1 (Homo sapiens); test: Inhibition of human topoisomerase 1-mediated DNA relaxation assessed as DNA intercalation at 1 to 100 uM after 30 mins by gel electrophoresis relative to control; conditions: not given
Summary of the method: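 Two-step unwinding assay. SV40 DNA first fully relaxed with excess Top1 for 15 min at 37 °C without drug. Relaxed DNA then incubated 30 min at 37 °C with drug at 1, 3, 10, 30 or 100 μM. Control was a further 30 min incubation at 37 °C without drug. Products resolved on gel.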

Row | Structure (SMILES) | Activity
71 | COc1cc2c3c(n(CCCN4CCOCC4)c(=O)c2cc1OC)-c1ncccc1C3=O | inactive
